Data from ChEMBL document CHEMBL2176925, “Novel ¹⁸F-labeled benzoxazole derivatives as potential positron emission tomography probes for imaging of cerebral β-amyloid plaques in Alzheimer's disease” (J Med Chem, 2012).

What was measured:
Lung [1] = assay: Drug uptake in ddY mouse lung at 370 kBq/100 ul, iv at 30 mins by gamma-counting analysis; format: ADME, organism-based; conditions: in vivo, 0.5 h
Outline: (§1)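 Normal male ddY mice (5 weeks, 20−22 g, n = 5) received 370 kBq of tracer in 100 μL saline with 5% EtOH via tail vein. Mice were sacrificed at set times after injection, and organs were excised, weighed and γ-counted against diluted injectate aliquots. Values are %ID per gram, except stomach and intestine as %ID per organ, given as mean ± SD of 5 mice.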

Lung [2] = assay: Drug uptake in ddY mouse lung at 370 kBq/100 ul, iv at 60 mins by gamma-counting analysis; format: ADME, organism-based; conditions: in vivo, 1 h; outline: as §1
Spleen = assay: Drug uptake in ddY mouse spleen at 370 kBq/100 ul, iv at 2 mins by gamma-counting analysis; format: ADME, organism-based; conditions: in vivo; outline: as §1
Liver [3] = assay: Drug uptake in ddY mouse liver at 370 kBq/100 ul, iv at 30 mins by gamma-counting analysis; format: ADME, organism-based; conditions: in vivo, 0.5 h; outline: as §1
Liver [4] = assay: Drug uptake in ddY mouse liver at 370 kBq/100 ul, iv at 60 mins by gamma-counting analysis; format: ADME, organism-based; conditions: in vivo, 1 h; outline: as §1
Liver [5] = assay: Drug uptake in ddY mouse liver at 370 kBq/100 ul, iv at 10 mins by gamma-counting analysis; format: ADME, organism-based; conditions: in vivo; outline: as §1
Lung [6] = assay: Drug uptake in ddY mouse lung at 370 kBq/100 ul, iv at 2 mins by gamma-counting analysis; format: ADME, organism-based; conditions: in vivo; outline: as §1
Liver [7] = assay: Drug uptake in ddY mouse liver at 370 kBq/100 ul, iv at 2 mins by gamma-counting analysis; format: ADME, organism-based; conditions: in vivo; outline: as §1
Heart [8] = assay: Drug uptake in ddY mouse heart at 370 kBq/100 ul, iv at 60 mins by gamma-counting analysis; format: ADME, organism-based; conditions: in vivo, 1 h; outline: as §1
Heart [9] = assay: Drug uptake in ddY mouse heart at 370 kBq/100 ul, iv at 30 mins by gamma-counting analysis; format: ADME, organism-based; conditions: in vivo, 0.5 h; outline: as §1
Brain [10] = assay: Drug uptake in ddY mouse brain at 370 kBq/100 ul, iv at 60 mins by gamma-counting analysis; format: ADME, organism-based; conditions: in vivo, 1 h; outline: as §1
Blood = assay: Drug uptake in ddY mouse blood at 370 kBq/100 ul, iv at 10 mins by gamma-counting analysis; format: ADME, organism-based; conditions: in vivo; outline: as §1
Brain [11] = assay: Drug uptake in transgenic C57BL6 mouse brain expressing APP Swedish mutant at 40.7 MBq, iv at 2 mins by microPET imaging; format: ADME, organism-based; conditions: in vivo
Brain [12] = assay: Ratio of drug uptake in brain at 2 mins to drug uptake in 20 mins in wild type C57BL6 mouse; format: ADME, tissue-based; conditions: in vivo
Brain [13] = assay: Ratio of drug uptake in brain at 2 mins to drug uptake in 20 mins in transgenic C57BL6 mouse expressing APP Swedish mutant; format: ADME, tissue-based; conditions: in vivo
Hippocampus = assay: Drug uptake in transgenic C57BL6 mouse hippocampus expressing APP Swedish mutant at 40.7 MBq, iv at 60 mins by microPET imaging; format: ADME, organism-based; conditions: in vivo, 1 h
Cortex = assay: Drug uptake in transgenic C57BL6 mouse cortex expressing APP Swedish mutant at 40.7 MBq, iv at 60 mins by microPET imaging; format: ADME, organism-based; conditions: in vivo, 1 h
Brain [14] = assay: Drug uptake in wild type C57BL6 mouse brain at 40.7 MBq, iv up to 60 mins by microPET imaging; format: ADME, organism-based; conditions: in vivo, 1 h
Brain [15] = assay: Drug uptake in wild type C57BL6 mouse brain at 40.7 MBq, iv at 2 mins by microPET imaging; format: ADME, organism-based; conditions: in vivo
Intestine [16] = assay: Drug uptake in ddY mouse intestine at 370 kBq/100 ul, iv at 10 mins by gamma-counting analysis; format: ADME, organism-based; conditions: in vivo; outline: as §1
Intestine [17] = assay: Drug uptake in ddY mouse intestine at 370 kBq/100 ul, iv at 2 mins by gamma-counting analysis; format: ADME, organism-based; conditions: in vivo; outline: as §1
Kidney [18] = assay: Drug uptake in ddY mouse kidney at 370 kBq/100 ul, iv at 60 mins by gamma-counting analysis; format: ADME, organism-based; conditions: in vivo, 1 h; outline: as §1
Kidney [19] = assay: Drug uptake in ddY mouse kidney at 370 kBq/100 ul, iv at 30 mins by gamma-counting analysis; format: ADME, organism-based; conditions: in vivo, 0.5 h; outline: as §1

| SMILES | Drug uptake (Lung [1]) [% ID/g] | Drug uptake (Lung [2]) [% ID/g] | Drug uptake (Spleen) [% ID/g] | Drug uptake (Liver [3]) [% ID/g] | Drug uptake (Liver [4]) [% ID/g] | Drug uptake (Liver [5]) [% ID/g] | Drug uptake (Lung [6]) [% ID/g] | Drug uptake (Liver [7]) [% ID/g] | Drug uptake (Heart [8]) [% ID/g] | Drug uptake (Heart [9]) [% ID/g] | Drug uptake (Brain [10]) [% ID/g] | Drug uptake (Blood) [% ID/g] | Drug uptake (Intestine [16]) [% ID/g] | Drug uptake (Intestine [17]) [% ID/g] | Drug uptake (Kidney [18]) [% ID/g] | Drug uptake (Kidney [19]) [% ID/g] | further results |
| --- | --- | --- | --- | --- | --- | --- | --- | --- | --- | --- | --- | --- | --- | --- | --- | --- | --- |
| CNc1ccc(-c2nc3cc(OCCOCCOCC[18F])ccc3o2)cc1 | 5.3 | 5.22 | 3.9 | 19.31 | 13.06 | 23.15 | 8.18 | 20.28 | 4.32 | 4.84 | 3.04 | 3.46 | 25 | 11.33 | 5.4 | 6.84 | Drug uptake (Brain [11]): Active; Ratio (Brain [12]): 1.77; Ratio (Brain [13]): 1.21; Drug uptake (Hippocampus): Active; Drug uptake (Cortex): Active; Drug uptake (Brain [14]): Not Active; Drug uptake (Brain [15]): Active |
| CN(C)c1ccc(-c2nc3cc(OCCOCCOCC[18F])ccc3o2)cc1 | 3.28 | 3.22 | 3.6 | 9.2 | 6.92 | 11.36 | 5.18 | 13.04 | 3.13 | 3.14 | 2.12 | 2.26 | 15.7 | 4.8 | 3.68 | 4.08 | – |
